Data on 12 compounds can be found in ChEMBL document CHEMBL4382209, “Comparison between porphin, chlorin and bacteriochlorin derivatives for photodynamic therapy: Synthesis, photophysical properties, and biological activity” (Eur J Med Chem, 2018).

The source made the active and inactive calls. The rule behind the calls is not given here. A value given as a limit tells only on which side of the number the result lay.

The test system of data set [1] is ECa-109 cell line. Briefly: Phototoxicity against human ECA109 cells assessed as decrease in cell viability after 24 hrs at 16 J/cm2 irradiation by MTT assay. The following applies: ECa-109, light or radiation study. It is filed as functional, cell-based. An outline of the steps: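 Eca-109 cells (5×10^4/well, attached for 24 h) took up compound (0–16 μM) for 24 h. They were washed with PBS and irradiated with Nd:YAG laser at 16 J/cm²: 635 nm for porphins, 650 nm for chlorins, 730 nm for bacteriochlorins. MTT viability was read 24 h later, and IC50 was derived.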
Background: Tetrazolium assays rely on reduction of a dye to a coloured formazan, in cell work by metabolically active cells.

A short description of data set [2]: Dark toxicity in human ECA109 cells assessed as decrease in cell viability after 24 hrs by MTT assay. The format is cell-based, ECa-109.
Data set [3] can be described thus: Induction of singlet oxygen generation assessed as singlet oxygen quantum yield by measuring DPBF chemical oxidation in DMF solution incubated up to 8 mins at 5 mW/cm2 laser irradiation by UV-Vis spectrophotometry. The format is functional.
Data set [4] is described as follows: Dark toxicity in human ECA109 cells assessed as cell survival at 20 uM after 24 hrs by MTT assay relative to control. The format is cell-based, ECa-109. The conditions noted are these: read-out: Survival. An outline of the steps: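 Eca-109 human esophageal carcinoma cells in RPMI-1640 with 10% FBS, trypsinised and seeded at 5×10^4 cells per well, attached for 24 h. Photosensitiser in medium (0 to 60 μM) was taken up for 24 h and the cells were not irradiated. Viability was read by MTT colorimetric assay 24 h after treatment.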

The nature of data set [5]: Induction of singlet oxygen generation assessed as singlet oxygen quantum yield by measuring DPBF chemical oxidation in DMF solution incubated up to 4 mins at 5 mW/cm2 laser irradiation by UV-Vis spectrophotometry. It is filed as functional.
Data set [6] can be described thus: Induction of singlet oxygen generation assessed as singlet oxygen quantum yield by measuring DPBF chemical oxidation in DMF solution incubated up to 5 mins at 5 mW/cm2 laser irradiation by UV-Vis spectrophotometry. It is filed as functional.
The nature of data set [7]: Drug uptake in mitochondria of human ECA109 cells at 10 uM after 4 hrs by Mito Tracker green dye-based confocal fluorescence microscopic method. It is filed as ADME. The following applies: eca-109, 4 h. The procedure, abridged: (§1)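 Eca-109 cells were plated on poly-L-lysine-coated coverslips at 1×10^5 cells/mL. After 24 h, they took up 10 μM compound in the dark for 4 h at 37 °C. They were stained with Mito-tracker Green or Lyso-Blue for 20 min at 37 °C, rinsed, and fixed in 4% paraformaldehyde at 4 °C for 30 min. Confocal imaging used sequential scans, exciting at 490 nm (Mito), 373 nm (Lyso, PS).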

For data set [8], the system named is ECa-109 cell line. Briefly: Antitumor activity against human ECA109 cells xenografted in BALB/c nude mouse assessed as tumor size at 5 mg/kg, iv measured every other day up to 14 days. It is filed as functional, organism-based. The procedure, abridged: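 Four-week-old female BALB/c nude mice were given 5×10^6 Eca-109 cells s.c. in PBS into the right forelimb. At about 100 mm³ (~14 days), the compound was given at 5 mg/kg in 0.2 mL via the lateral tail vein, with no irradiation; 6 mice/group. Orthogonal L and W were measured every two days for 14 days, and V = LW²/2.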
For orientation: In xenograft studies the graft and the host belong to different species.

Data set [9] is described as follows: Drug uptake in lysosomes of human ECA109 cells at 10 uM after 4 hrs by Lyso Blue dye-based confocal fluorescence microscopic method. It is filed as ADME, subcellular, Lysosome. The conditions noted are these: eca-109, 4 h. An outline of the steps:
as §1

Data set [10] deals with ECa-109 cell line. Briefly: Antitumor activity against human ECA109 cells xenografted in BALB/c nude mouse assessed as tumor size at 5 mg/kg, iv treated for 24 hrs before 120 J/cm2 laser light irradiation for 5 mins and measured every other day up to 14 days (reference value: 785 +/- 37 mm3). The format is functional. An outline of the steps: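 Eca-109 s.c. xenografts (5×10^6 cells, right forelimb) were grown in female BALB/c nude mice to ~100 mm³. Compound 5 mg/kg in 0.2 mL went i.v. into the tail vein. At 24 h, restrained unanaesthetised mice got 730 nm laser at 120 J/cm² to the tumour. Controls received no PS or light; 6 mice/group. Volume LW²/2 was taken every two days for 14 days.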

The term IC50 denotes the midpoint of a concentration-inhibition curve. Take `COc1ccc(-c2c3nc(cc4ccc([nH]4)c(-c4ccc(OC)c(OCCCC(=O)O)c4)c4nc(cc5ccc2[nH]5)C=C4)C=C3)cc1OCCCC(=O)O`: the IC50 in the data set with ECa-109 cell line [1] was determined as 10.1 µM. For the same compound, in [2], the concentration for half-maximal inhibition (IC50) at 24 h was 183 µM. Moreover, the DPBF oxidation rate constant in [3] turned out to be 1.68 ×10⁻² k/min. In addition, in [4], the viability at 24 h, 20 µM amounted to 80%.
`COc1ccc(-c2c3nc(cc4ccc([nH]4)c(-c4ccc(OC)c(OCCCC(=O)O)c4)c4nc(cc5ccc2[nH]5)CC4)CC3)cc1OCCCC(=O)O`: in the data set on ECa-109 cell line [1], the IC50 was determined as 2.47 µM. The IC50 at 24 h in data set [2] was above 300 µM. In addition, in data set [5], the Activity was 48.6 ×10⁻² k/min. In addition, the viability at 24 h, 20 µM in data set [4] came out at 80%.
As to `COc1ccc(-c2c3nc(cc4ccc([nH]4)c(-c4ccc(OC)c(OCC(=O)O)c4)c4nc(cc5ccc2[nH]5)C=C4)C=C3)cc1OCC(=O)O`, the 50% inhibitory concentration (IC50) in the data set on ECa-109 cell line [1] was determined as 12.5 µM. The IC50 at 24 h in data set [2] is 158 µM. Moreover, the DPBF oxidation rate constant in data set [3] came to 2.41 ×10⁻² k/min. In addition, the viability at 24 h, 20 µM in data set [4] came out at 80%.
Take `COc1ccc(-c2c3nc(cc4ccc([nH]4)c(-c4ccc(OC)c(OCC(=O)O)c4)c4nc(cc5ccc2[nH]5)CC4)CC3)cc1OCC(=O)O`: in the data set with ECa-109 cell line [1], the 50% inhibitory concentration (IC50) is 3.09 µM. The IC50 at 24 h in data set [2] is 187 µM. Besides, the DPBF oxidation rate constant in data set [3] was 38.7 ×10⁻² k/min. The viability at 24 h, 20 µM in [4] is 80%.
Consider `O=C(O)CCCOc1cccc(-c2c3nc(cc4ccc([nH]4)c(-c4cccc(OCCCC(=O)O)c4)c4nc(cc5ccc2[nH]5)CC4)CC3)c1`, for which the Activity was found to be 69.1 ×10⁻² k/min in data set [6] and 126 mm3 with ECa-109 cell line [10]. In addition, the Drug uptake result in [7] and in data set [9] was “Active” in each case. Besides, the IC50 with ECa-109 cell line [1] came out at 2.43 µM. Besides, the result in the data set on ECa-109 cell line [8] was inactive. In addition, the IC50 at 24 h in data set [2] is above 500 µM. For the same compound, the viability at 24 h, 20 µM in [4] came to 80%.
With `O=C(O)COc1cccc(-c2c3nc(cc4ccc([nH]4)c(-c4cccc(OCC(=O)O)c4)c4nc(cc5ccc2[nH]5)C=C4)C=C3)c1`, the IC50 with ECa-109 cell line [1] stood at 9.41 µM. Also, the IC50 at 24 h in [2] came out at 74.6 µM. Besides, the DPBF oxidation rate constant in [3] amounted to 0.829 ×10⁻² k/min. Further, in [4], the viability at 24 h, 20 µM is 80%.
For `O=C(O)COc1cccc(-c2c3nc(cc4ccc([nH]4)c(-c4cccc(OCC(=O)O)c4)c4nc(cc5ccc2[nH]5)CC4)CC3)c1` the same measures were 2.62 µM, 162 µM, 30.9 ×10⁻² k/min and 80%.
In the case of `O=C(O)COc1cccc(-c2c3nc(cc4ccc([nH]4)c(-c4cccc(OCC(=O)O)c4)c4nc(cc5ccc2[nH]5)CC4)C=C3)c1`, the Activity in data set [6] came to 4.06 ×10⁻² k/min. Moreover, the IC50 in the data set with ECa-109 cell line [1] came out at 3.31 µM. In data set [2], the IC50 at 24 h was determined as 91.8 µM. In data set [4], the viability at 24 h, 20 µM was determined as 80%.
With `COc1ccc(-c2c3nc(cc4ccc([nH]4)c(-c4ccc(OC)c(OCCCC(=O)O)c4)c4nc(cc5ccc2[nH]5)CC4)C=C3)cc1OCCCC(=O)O`, in the data set with ECa-109 cell line [1], the IC50 was determined as 2.83 µM. Further, the IC50 at 24 h in data set [2] was above 300 µM. For the same compound, in [3], the DPBF oxidation rate constant turned out to be 19.8 ×10⁻² k/min. Besides, the viability at 24 h, 20 µM in data set [4] amounted to 80%.
For `COc1ccc(-c2c3nc(cc4ccc([nH]4)c(-c4ccc(OC)c(OCC(=O)O)c4)c4nc(cc5ccc2[nH]5)CC4)C=C3)cc1OCC(=O)O` the same measures were 3.14 µM, 111 µM, 14.2 ×10⁻² k/min and 80%.
For `O=C(O)CCCOc1cccc(-c2c3nc(cc4ccc([nH]4)c(-c4cccc(OCCCC(=O)O)c4)c4nc(cc5ccc2[nH]5)C=C4)C=C3)c1` the same measures were 8.19 µM, 271 µM, 1.93 ×10⁻² k/min and 80%.
For `O=C(O)CCCOc1cccc(-c2c3nc(cc4ccc([nH]4)c(-c4cccc(OCCCC(=O)O)c4)c4nc(cc5ccc2[nH]5)CC4)C=C3)c1` the same measures were 2.65 µM, above 300 µM, 24.9 ×10⁻² k/min and 80%.
